Assay results from article PMC4783179 (The Journal of comparative neurology, 2015).
Like-named read-outs stand apart in the source and are kept apart here. Marks after values point to notes of the source that are not given here.

Key:
D2 subtype = D2 subtype (Homo sapiens, UniProt P14416); experiment: NIMH PDSP binding affinity, human cloned receptor; details: read-out: Affinity, D2 subtype
D5 = D5 (Homo sapiens, UniProt P21918); experiment: NIMH PDSP binding affinity, human cloned receptor; details: D1-like receptors
Chain of D5 (P21918 whole entry): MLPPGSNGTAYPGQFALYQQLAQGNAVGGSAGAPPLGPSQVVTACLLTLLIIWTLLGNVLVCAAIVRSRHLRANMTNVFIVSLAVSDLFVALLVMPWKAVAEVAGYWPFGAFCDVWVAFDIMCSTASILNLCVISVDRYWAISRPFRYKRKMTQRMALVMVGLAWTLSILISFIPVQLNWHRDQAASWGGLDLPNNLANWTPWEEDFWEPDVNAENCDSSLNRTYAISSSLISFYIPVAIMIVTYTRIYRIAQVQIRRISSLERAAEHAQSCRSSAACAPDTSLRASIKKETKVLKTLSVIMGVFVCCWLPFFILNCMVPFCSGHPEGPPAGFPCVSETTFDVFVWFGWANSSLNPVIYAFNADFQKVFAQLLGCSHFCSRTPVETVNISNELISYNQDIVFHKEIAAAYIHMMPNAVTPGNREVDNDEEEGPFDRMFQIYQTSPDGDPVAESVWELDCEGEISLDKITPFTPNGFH

Sprague-Dawley rats = experiment: Expanded acute toxicity study; format: in vivo, rat; details: for Maximum tolerated dose (MTD) / No observed adverse effect level (NOAEL): intravenous, Days 1, 3 and 6, male and female rats
Outline: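 Sprague-Dawley rats, 40 males and 40 females, 8–9 weeks old (males 243–283 g, females 175–202 g), plus a vehicle control group. Dosed i.v. at 4, 20 or 40 μg/kg/day (27.8, 139, 278 μg/m²/day). Monitored clinical signs (motor and behavioural), body weight, food intake, ophthalmology, haematology, serum chemistry and urinalysis. Histopathology on Days 7 and 20 after euthanasia.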

5-HT1A receptors [1] = target: T1, 5-HT1A receptors (Canis lupus familiaris, UniProt Q6XXX9); experiment: In vitro autoradiography of 18F-Mefway, beagle dog brain slices; format: binding
T1 sequence (Q6XXX9 1-423): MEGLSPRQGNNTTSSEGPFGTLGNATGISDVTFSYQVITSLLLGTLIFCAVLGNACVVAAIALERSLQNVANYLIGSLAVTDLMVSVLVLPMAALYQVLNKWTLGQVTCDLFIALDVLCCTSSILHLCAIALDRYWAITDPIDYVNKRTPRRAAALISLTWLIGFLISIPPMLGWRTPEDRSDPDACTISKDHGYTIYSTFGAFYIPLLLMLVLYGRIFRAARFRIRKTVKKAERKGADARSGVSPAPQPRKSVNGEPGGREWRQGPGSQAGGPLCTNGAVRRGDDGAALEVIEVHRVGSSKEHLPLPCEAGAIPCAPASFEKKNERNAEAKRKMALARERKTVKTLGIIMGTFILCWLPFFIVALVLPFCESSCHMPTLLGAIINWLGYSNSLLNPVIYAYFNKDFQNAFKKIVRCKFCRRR
Outline: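 Dog tissue: unfixed beagle brain (4.5–15.4 yr), stored at −80 °C, cut as 10 µm hemi-coronal slices with hippocampus and cortex. Human tissue: postmortem hippocampus (PMI 3.8–5.8 h), cut at 7 µm. Slices preincubated in 50 mM Tris-HCl pH 7.4 for 10 min at room temperature, then incubated with 37–185 kBq/mL tracer at 37 °C for 1 h. […] Two 1-min ice-cold buffer washes, then 24 h phosphor-screen exposure. Binding read as DLU/mm².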

[2] = test system: serotonin 5-HT1A receptor; format: binding, human; details: [5-HT1A affinity/other receptor affinity]×100; 5-HT1A 0.6 or 2.2 nM for WAY-100635, 0.9 nM for Mefway
[3] = target: serotonin 5-HT1A receptor (Homo sapiens, UniProt P08908); format: binding; details: human cloned receptor, PDSP
D1 = D1 (Homo sapiens, UniProt P21728); experiment: NIMH PDSP binding affinity, human cloned receptor; details: D1-like receptors
Chain of D1 (P21728 whole entry): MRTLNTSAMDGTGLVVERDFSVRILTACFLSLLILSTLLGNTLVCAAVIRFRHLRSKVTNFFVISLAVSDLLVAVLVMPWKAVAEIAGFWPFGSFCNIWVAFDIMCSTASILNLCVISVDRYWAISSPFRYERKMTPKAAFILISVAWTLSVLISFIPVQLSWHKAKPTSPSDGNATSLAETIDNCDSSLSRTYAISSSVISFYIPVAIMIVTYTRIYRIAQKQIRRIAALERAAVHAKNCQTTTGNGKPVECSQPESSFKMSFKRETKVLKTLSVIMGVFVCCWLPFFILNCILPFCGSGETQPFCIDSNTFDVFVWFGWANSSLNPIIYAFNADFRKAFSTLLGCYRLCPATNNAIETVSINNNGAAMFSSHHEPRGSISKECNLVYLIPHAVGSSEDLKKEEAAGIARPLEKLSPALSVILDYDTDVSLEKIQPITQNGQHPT

[4] = rhesus monkey; ref Wooten et al., 2013; cited from earlier work
5-HT1A receptors [5] = target: T2, 5-HT1A receptors (Homo sapiens, UniProt P08908); details: ref Hillmer et al., 2014, cited from earlier work; for HP/CB PET ratio / Brain Uptake: human; for HP/CB PET ratio: 90 mins post-injection; for Brain Uptake: initial, 1–2 min post-injection
T2 sequence (P08908 1-422): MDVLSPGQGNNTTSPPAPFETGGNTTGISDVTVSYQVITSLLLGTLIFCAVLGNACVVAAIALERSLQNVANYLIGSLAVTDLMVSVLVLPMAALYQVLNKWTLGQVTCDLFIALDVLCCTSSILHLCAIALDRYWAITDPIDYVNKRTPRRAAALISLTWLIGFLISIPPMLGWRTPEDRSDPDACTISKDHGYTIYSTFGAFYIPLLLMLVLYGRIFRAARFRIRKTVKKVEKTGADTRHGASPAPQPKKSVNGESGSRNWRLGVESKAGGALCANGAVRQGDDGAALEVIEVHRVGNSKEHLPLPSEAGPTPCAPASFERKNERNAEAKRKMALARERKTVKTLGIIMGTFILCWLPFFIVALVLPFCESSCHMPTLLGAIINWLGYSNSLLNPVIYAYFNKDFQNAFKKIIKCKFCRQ

[6] = test system: all other human-cloned receptor subtypes tested; experiment: NIMH PDSP screening of the remaining panel; format: binding
dopamine D4 = dopamine D4 (Homo sapiens, UniProt P21917); experiment: NIMH PDSP binding affinity, human cloned receptor
Chain of dopamine D4 (P21917 whole entry): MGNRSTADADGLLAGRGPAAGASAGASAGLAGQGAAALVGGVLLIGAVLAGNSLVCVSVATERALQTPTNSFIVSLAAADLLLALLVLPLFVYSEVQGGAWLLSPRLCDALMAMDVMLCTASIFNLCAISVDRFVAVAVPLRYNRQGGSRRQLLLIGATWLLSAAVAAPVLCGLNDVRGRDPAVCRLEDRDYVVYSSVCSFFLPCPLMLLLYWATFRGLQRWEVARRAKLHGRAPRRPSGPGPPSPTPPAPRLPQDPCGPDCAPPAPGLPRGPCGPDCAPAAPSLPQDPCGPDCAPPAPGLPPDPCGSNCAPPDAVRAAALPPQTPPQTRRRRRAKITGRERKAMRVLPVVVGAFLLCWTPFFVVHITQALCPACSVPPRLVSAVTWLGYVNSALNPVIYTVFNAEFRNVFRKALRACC

5-HT1A receptors [7] = target: T3, 5-HT1A receptors (Mus musculus, UniProt Q64264); experiment: In vitro autoradiography of 18F-Mefway, mouse brain slices; format: binding
T3 sequence (Q64264 1-421): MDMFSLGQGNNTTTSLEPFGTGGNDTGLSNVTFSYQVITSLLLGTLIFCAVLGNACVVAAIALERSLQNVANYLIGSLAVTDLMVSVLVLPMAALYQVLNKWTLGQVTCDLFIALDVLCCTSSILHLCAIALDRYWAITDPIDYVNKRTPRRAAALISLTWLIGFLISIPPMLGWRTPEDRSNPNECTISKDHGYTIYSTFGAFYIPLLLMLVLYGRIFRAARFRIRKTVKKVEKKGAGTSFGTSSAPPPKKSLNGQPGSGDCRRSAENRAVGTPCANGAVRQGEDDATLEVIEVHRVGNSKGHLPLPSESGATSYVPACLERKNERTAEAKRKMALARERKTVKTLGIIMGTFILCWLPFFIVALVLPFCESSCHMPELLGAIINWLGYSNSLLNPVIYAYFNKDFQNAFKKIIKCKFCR
Outline: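 Horizontal 10 µm slices covering hippocampus, frontal cortex, dorsal raphe and cerebellum. Sources: frozen brains of male BALB/c mice (25 g) or male Sprague-Dawley rats (250–300 g). Preincubated in 50 mM Tris-HCl pH 7.4 for 10 min at room temperature, then 37–185 kBq/mL tracer at 37 °C for 1 h. […] Washed, then phosphor screen for 24 h. Regional DLU/mm² expressed as ratios to cerebellum as reference.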

[8] = dog brain cortex, relative to layers I and II

Chain of D2 subtype (P14416 whole entry): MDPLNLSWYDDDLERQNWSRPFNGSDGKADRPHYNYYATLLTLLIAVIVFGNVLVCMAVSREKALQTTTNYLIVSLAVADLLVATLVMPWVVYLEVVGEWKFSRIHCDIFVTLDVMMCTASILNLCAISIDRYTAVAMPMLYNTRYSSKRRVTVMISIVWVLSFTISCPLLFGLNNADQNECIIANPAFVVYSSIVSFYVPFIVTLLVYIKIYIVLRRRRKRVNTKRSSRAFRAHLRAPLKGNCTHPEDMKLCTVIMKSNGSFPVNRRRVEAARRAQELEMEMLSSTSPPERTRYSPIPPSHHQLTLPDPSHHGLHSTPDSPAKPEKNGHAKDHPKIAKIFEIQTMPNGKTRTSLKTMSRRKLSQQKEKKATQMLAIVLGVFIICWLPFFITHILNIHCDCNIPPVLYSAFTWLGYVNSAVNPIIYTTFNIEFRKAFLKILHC

Structure (SMILES): COc1ccccc1N1CCN(CCN(C(=O)C2CCC(CF)CC2)c2ccccn2)CC1 (stereo not drawn) [Mefway]
- Ki (D2 subtype): 188 nM
- Affinity, D5 subtype (D5): very poor affinities
- Morbidity or mortality (Sprague-Dawley rats; 4, 20 and 40 μg/kg/day i.v.): no morbidity or mortality
- Tolerability (Sprague-Dawley rats; 4, 20 and 40 μg/kg/day i.v. on Days 1, 3 and 6): well tolerated
- Maximum tolerated dose (MTD) (Sprague-Dawley rats): > 278 μg/m^2/day
- No observed adverse effect level (NOAEL) (Sprague-Dawley rats): > 278 μg/m^2/day
- Maximum tolerated dose (MTD) (Sprague-Dawley rats; maximum dose level tested): exceed 40 μg/kg/day
- No observed adverse effect level (NOAEL) (Sprague-Dawley rats; maximum dose level tested): exceed 40 μg/kg/day
- Level of binding in cortical layers I and II (5-HT1A receptors [1]; dog brain cortex, relative to highest layer): 100%
- Level of binding in cortical layers III and IV (5-HT1A receptors [1]; [8]): 31%
- Level of binding in cortical layers V and VI (5-HT1A receptors [1]; [8]): 36%
- Ratio of hippocampus to white matter, autoradiography (5-HT1A receptors [1]; dog brain, same brain slice): > 50
- Binding displaced in hippocampus and cortex (5-HT1A receptors [1]; in the presence of 10 μM of WAY-100635, dog (all the species)): > 95%
- % human 5HT1A Selectivity, 5-HT1A [2]: 100%
- Binding affinity, Ki, 5-HT1A [3]: subnanomolar affinity
- Ki ([3]; read-out: Binding affinity, Ki, 5-HT1A): 0.9 nM
- Affinity, D1 subtype (D1): very poor affinities
- Free Fraction in plasma [4]: 15% ^j
- Adverse or pharmacologic effects in human subjects (5-HT1A receptors [5]; approximately 185 MBq bolus, 6 subjects): no adverse or clinically detectable pharmacologic effects
- Binding potential HP, BPND (5-HT1A receptors [5]; human hippocampus): 2.7 ^i
- HP/CB PET ratio (5-HT1A receptors [5]): 4 ^i
- HP/CB PET ratio (5-HT1A receptors [5]; listed as 18F-Mefway): 4
- Brain Uptake (5-HT1A receptors [5]): 0.002 ^e %ID/cc
- Brain Uptake (5-HT1A receptors [5]; listed as 18F-Mefway): 0.002 %ID/cc
- Affinity, other adrenergic receptor subtypes ([6]; adrenergic subtypes other than α1A and α1D): poor affinities
- Affinity, all other receptor subtypes tested in section 2.3 ([6]; at 10 μM concentration, significant = > 50% inhibition): did not exhibit significant affinity
- Affinity, other serotonin receptor subtypes ([6]; serotonin subtypes other than 5-HT1A, 5-HT7, 5-HT2B): did not show significant affinities
- % human 5HT1A Selectivity, D4 (dopamine D4; [5-HT1A affinity/other receptor affinity]×100, 5-HT1A 0.6 or 2.2 nM for WAY-100635, 0.9 nM for Mefway): 0.71%
- Ki (dopamine D4; read-out: Binding affinity, Ki, D4, human cloned receptor, PDSP): 126 nM
- Binding displaced in hippocampus and cortex (5-HT1A receptors [7]; in the presence of 10 μM of WAY-100635, mouse (all the species)): > 95%
- Ratio in cortical regions, autoradiography (5-HT1A receptors [7]; mice): > 10
- Ratio of hippocampus to cerebellum, autoradiography (5-HT1A receptors [7]; mice, brain slices incubated for one hr): 25
- Ratio of raphe to cerebellum, autoradiography (5-HT1A receptors [7]; mice, horizontal sections): 22
